Among the data in ChEMBL document CHEMBL4513216, “Probing the Open Global Health Chemical Diversity Library for Multistage-Active Starting Points for Next-Generation Antimalarials” (ACS Infect Dis, 2020) are cytotoxicity values, retold here.

The nature of the series: Toxicity liver stage against HepG2, at 10uM. Type of series: cell-based. Details: test concentration 10 uM, cell line HepG2-A16-CD81EGFP. As to conditions: human, HepG2-A16-CD81EGFP cells; read-out: INHIBITION
The gist of the method: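 Uninfected HepG2-A16-CD81EGFP cells, 3 × 10^3 per well, 1536-well, plated on prespotted compound at 10 μM final, parasite-free screening media added to match infected plates; puromycin 10 μM positive, DMSO 0.5% negative; run in parallel with 48 h PbLuc assay at 37 °C, 5% CO2; viability by CellTiter-Glo luminescence, normalized to controls.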
As for `COc1ccccc1CNC(=O)CS(=O)(=O)Cc1ccccc1`, the cytotoxicity at 10 µM stood at 3.26%.
In the case of `CCCn1cnc2c1CN(C(=O)c1ccc(F)cc1)[C@H](C(=O)OC)C2` it was 4.94%; in that of `CCN(CC)C1(Cc2cc(-c3cccc(O)c3)on2)COC1`, 7.71%.
With `F[C@@H]1CN(CC2CCCCC2)C[C@@H]1OCc1nc2ccccc2o1` the figure was 1.9%; with `O=C(Cc1ccc(F)cc1)NCC(O)(c1cccs1)C1CC1` (configuration not stated), -39.3%.
In the case of `COc1cc(C(=O)NCCc2ccc(OC)c(OC)c2)on1` it was 1.84%; in that of `COC1(CNC(=O)c2ccc(F)c(F)c2)CCSC1` (configuration not stated), -2.11%.
`O=C(c1ccoc1)N1CCC2(CC1)C(=O)N(CC1CC1)c1ccccc12`: the cytotoxicity at 10 µM turned out to be 10.7%.
With `O=C1CC2(CCCCN2C(=O)c2ccccc2)CN1CC1CC1` (configuration not stated) the figure was 3.85%.
With `O=C(c1cscn1)N1CCC2(CCN(S(=O)(=O)c3ccccc3)C2)C1` (configuration not stated) the figure was 11%.
Regarding `O=C([C@@H]1CCO[C@@H]2CCN(Cc3ccco3)C[C@H]21)N1CCCCO1`, the cytotoxicity at 10 µM was 9.76%.
With `COc1ccc(SCC2CNc3nc4ccccc4c(=O)n32)cc1` (configuration not stated) the figure was 7.69%.
In the case of `CC(OCC1CC1)C(=O)Nc1ccn(Cc2ccccc2)n1` (configuration not stated) it was 11.9%; in that of `CC(OCC1CC1)C(=O)N1CCCN(c2cccnn2)CC1` (configuration not stated), 8.13%.
In the case of `O=S(=O)(N1CCCCC1)N1CCCN(CC2CCCO2)CC1` (configuration not stated) it was -3.94%; in that of `CN(Cc1ccccc1F)C(=O)COC(=O)c1cc(Cl)c[nH]1`, 12.4%.
Regarding `CCN(CC(C)O)C(=O)Nc1cnn(CCOC)c1` (configuration not stated), the cytotoxicity at 10 µM is -11.6%.
In the case of `O=C1CSCN1Cc1nc(-c2ccc(N3CCCCC3)cc2)no1` it was -6.79%.
In the case of `CSCCC(NC(N)=O)C(=O)NCc1cnn(-c2ccccc2)c1` (configuration not stated) it was 5.79%; in that of `Cn1cc(C2CCCN2C(=O)CS(=O)(=O)C2CCCC2)cn1` (configuration not stated), -4.8%.
In the case of `CCC(C)(CC(=O)OC)NC(=O)c1ccc2[nH]ccc2c1` (configuration not stated) it was -2.8%; in that of `CCc1nnc2n1CCN(C(=O)CCOc1ccc(C)cc1C)C2`, 2.93%; in that of `COCc1nccc(C2CCCN(Cc3ccc(SC)cc3)C2)n1` (configuration not stated), 23.4%.
`Cc1cccc(N(C)S(=O)(=O)c2cc(C(=O)O)cs2)c1C`: the cytotoxicity at 10 µM was -0.731%.
In the case of `Cc1nn(C)c(C)c1OCC(=O)NCC(O)c1ccsc1` (configuration not stated), the cytotoxicity at 10 µM is 2.27%.
In the case of `O=C(CCCNCc1ccc(Cl)c2cccnc12)NC1CC1` it was -4.76%; in that of `Cc1cc(=O)n2ncnc2n1CC(O)c1cc(Cl)ccc1Cl` (configuration not stated), 3.19%.
In the case of `CCN(CC)c1ccc(NS(=O)(=O)c2cnn(C(C)C)c2)cn1` it was 5.02%; in that of `Cc1cc(C)n(CC2CN(CCc3ccncc3)CCO2)n1` (configuration not stated), 0.347%.
With `Cc1ccc(C(=O)NCC(O)c2cnn(C)c2)c(Br)c1` (configuration not stated) the figure was -6.53%; with `Cc1cc(C(=O)N2CCN(CC(O)Cn3cccn3)CC2)c(C)o1` (configuration not stated), -4.76%; with `Cc1ccc(NC(=O)C2CCc3ccccc3N2)cc1` (configuration not stated), -5.57%.
`CCCOC1CCCN(C(=O)c2[nH]nc(C)c2Br)C1` (configuration not stated): the cytotoxicity at 10 µM came out at 0.595%.
As for `Cc1cc(CN(Cc2ccccc2)C(C)CN2CCOCC2)no1` (configuration not stated), the cytotoxicity at 10 µM worked out at 4.69%.
As for `CNC(=O)NC(=O)CCSc1ccccc1C`, the cytotoxicity at 10 µM was 4.11%.
With `CCc1noc(CCCC(=O)Nc2cc(C(F)(F)F)c[nH]c2=O)n1` the figure was -4.84%.
With `Cc1nnc2n1CCN(C(=O)CN1C(=O)CSc3ccccc31)C2` the figure was 0.442%.
For `O=C(Nc1cccnc1-n1cccn1)N1CCCC(N2CCCC2)C1` (configuration not stated), the cytotoxicity at 10 µM stood at 8.53%.
With `Cn1cc(NC(=O)c2ccccn2)cc(Br)c1=O`, the cytotoxicity at 10 µM is -12.8%.
With `CCc1nnc2n1CCN(C(=O)c1csc(-c3cnn(C)c3)n1)C2` the figure was 6.41%; with `COc1ncnc2c1CCN(CC1CCOC1)CC2` (configuration not stated), -68.9%.
With `COCCC1COC2(CCN(C(=O)c3ccco3)CC2)C1` (configuration not stated) the figure was 3.63%; with `CN(C)C(C(=O)N1CCN(CCn2cccc2)CC1)c1ccc(F)cc1` (configuration not stated), -14.9%; with `CCCN1CCCn2nc(CNS(=O)(=O)c3cccc(F)c3)cc2C1`, -13.1%.
In the case of `COc1cccc2ccc(CN3CCN(c4cccnc4)CC3)nc12` it was -8.66%; in that of `Cn1ccnc1CN(CCO)Cc1ccc(C(F)(F)F)cc1`, -17.3%.
Regarding `CCCn1cc(-c2cc(C(=O)N(C)C)c3ccc(OC)cc3n2)cn1`, the cytotoxicity at 10 µM is 6.22%.
`O=C(O)[C@@H]1CN(Cc2cnc(C3CCCCC3)nc2)C[C@H]1C1CC1`: the cytotoxicity at 10 µM was -10%.
`COCCN1CCC(CN(CC2CCCO2)C(=O)C2CCOCC2)CC1` (configuration not stated): the cytotoxicity at 10 µM was -0.401%.
In the case of `O=S(=O)(c1c(Cl)nc2sccn12)N1CCCC2(CCNC2)C1` (configuration not stated) it was 8.64%; in that of `CN(Cc1nc(CC2CC2)no1)CC1COc2ccccc2O1` (configuration not stated), -3.89%; in that of `c1cc(CN2CCC(c3nnc4n3CCCCC4)CC2)c2c(c1)OCO2`, -3.14%.
For the compound `CC(C)c1nnc(NCc2cc3n(n2)CCNC3)s1`, the cytotoxicity at 10 µM is -2.11%.
With `Cc1nc(C2CCNCC2)cc(N2CCCC(C(=O)NCCCO)C2)n1` (configuration not stated) the figure was -124%; with `Cc1nc2cc(C(=O)N3C[C@@H](C(=O)O)[C@H](C4CC4)C3)ccc2[nH]1`, -12.1%; with `Nc1ccc(C(=O)N2CCC(Oc3cccc(C(F)(F)F)c3)CC2)cn1`, 5.3%.
For `COCCC1CCCCN1C(=O)c1coc(COc2ccccc2F)n1` (configuration not stated), the cytotoxicity at 10 µM is 3.97%.
In the case of `CN1CCCC2(CCN(S(=O)(=O)c3c(Cl)nc4sccn34)C2)C1=O` (configuration not stated) it was 12.4%; in that of `COc1nc2c(cc1C(=O)NCCCc1csc(N)n1)CCC2`, 3.63%.
With `COc1ccc(C(C(=O)O)N2CCN(C3CCCCC3)CC2)cc1OC` (configuration not stated) the figure was -4.89%; with `CCc1nc(C)sc1CN1CC[C@@](O)(C2CC2)[C@H](C)C1`, -10.3%.
With `Cc1nc(C(=O)N2CCCC(c3cccc(-n4ccnc4)n3)C2)co1` (configuration not stated) the figure was 8.31%.
Consider `CN(C)Cc1ccnc(C2CCCN2Cc2cc[nH]n2)n1` (configuration not stated), for which the cytotoxicity at 10 µM was -0.902%.
With `CCc1nc(C2CCCN2C(=O)c2cnns2)no1` (configuration not stated) the figure was 1.04%; with `Cc1cnn(CC2CN(CC(=O)Nc3nccs3)CCO2)c1` (configuration not stated), -7.51%; with `O=C(Cc1ccc(F)cc1)N1CCN(CC(O)c2ccccc2)CC1` (configuration not stated), -11.2%.
`Cc1nc(C2CCCN(C(=O)CCn3ccccc3=O)C2)no1` (configuration not stated): the cytotoxicity at 10 µM was -9.35%.
For the compound `COc1c(C)cnc(CN2CCOC(Cn3cc(C)cn3)C2)c1C` (configuration not stated), the cytotoxicity at 10 µM is -14.7%.
As to `COc1cc(C(=O)Nc2nc(C)no2)ccc1OC1CCCC1`, the cytotoxicity at 10 µM is -2.12%.
In the case of `COc1cccc(-n2c(C)cc(C(=O)NC(C)(C)C(N)=O)c2C)c1` it was -2%; in that of `Brc1ccccc1-c1nnc(CNCCn2cccn2)o1`, -24.5%; in that of `Cc1nc(CN2CCCN(Cc3nccn3C(C)C)CC2)no1`, -1.91%.
In the case of `CC(=O)NCCNC(=O)CN1CCCC(Cn2cncn2)C1` (configuration not stated) it was -18.9%; in that of `CC(C)CCC(=O)N(C)CC(=O)Nc1ccc(Br)cn1`, -8.39%.
With `CC(C)CC(=O)N(C)CC(=O)Nc1ccc(Br)cn1` the figure was -1.43%; with `O=C(NC1CCN(Cc2cccc3c2OCCO3)CC1)c1cccs1`, -4.71%; with `CN(Cc1ccco1)C(=O)[C@H]1CSCN1C(=O)OC(C)(C)C`, -8.97%.
As for `CNc1nc(CNC(=O)Nc2cccc(-c3nnco3)c2)cs1`, the cytotoxicity at 10 µM is -5.26%.
With `O=C(NCCOCC(F)(F)F)c1ccc(-c2ccco2)[nH]c1=O` the figure was -8.5%; with `Cc1ccc(N2CCCC(NCc3cccc4c3OCCO4)C2)nn1` (configuration not stated), -1.69%.
As to `O=C1CCC2(CCC(NCc3ccsc3)CC2)N1Cc1ccccc1` (configuration not stated), the cytotoxicity at 10 µM came to 3.79%.
For `c1cc(CN2Cc3nnn(CC4CC4)c3C(COCC3CC3)C2)co1` (configuration not stated), the cytotoxicity at 10 µM is -0.336%.
For the compound `O=C(CN1CC(c2nc(C3CC3)no2)C1)N1CCOCC1`, the cytotoxicity at 10 µM is -9.76%.
With `Cc1noc([C@@H]2C[C@H]3OCC[C@H]3N(CC3CCCC3)C2)n1` the figure was -77.5%.
In the case of `CN(C)C[C@H]1OC[C@@H]2CCN(C(=O)c3ccc[nH]3)C[C@@H]21` it was 5.41%; in that of `O=C(NC1CC1)[C@@H]1C[C@@H]2CCN(Cc3ccccc3)C[C@H]2O1`, -68%.
In the case of `COCC1CN(Cc2ccc(C)o2)Cc2cn(C)nc21` (configuration not stated) it was -9.2%.
In the case of `CNCC(=O)N1CC(c2cc(Nc3ncccn3)nc(C)n2)C1`, the cytotoxicity at 10 µM is 4.19%.
With `CCOC1COC2(CCN(Cc3cccc(C#N)c3)CC2)C1` (configuration not stated) the figure was -2.66%; with `O=C(c1ccncc1F)N1CCc2onc(COc3cccnc3)c2C1`, -70.6%; with `CN1CCn2c(-c3ccccc3)cnc2C12CCN(CC1CC1)CC2`, 5.35%.
Take `COc1ccc(C[C@H]2CN(C3CCOCC3)CC[C@@H]2OCC2CC2)cc1`: the cytotoxicity at 10 µM was 2.38%.
`COc1ccc(CN2CCc3c(CNC(=O)CC#N)nn(C)c3C2)cc1`: the cytotoxicity at 10 µM was determined as 9.67%.
In the case of `COCCN1CCOCC12CCN(C(=O)c1cccnc1)CC2` it was -73.1%; in that of `COCC1CN(Cc2ccncc2)Cc2nn(CC3CC3)cc21` (configuration not stated), -73.7%.
With `O=C(C1CN(CC2CCOCC2)CC12CCOCC2)N1CCCC1` (configuration not stated) the figure was 6.65%; with `CN(C)C(=O)CN1C[C@H]2CC[C@@H](C1)N(Cc1c(F)cccc1Cl)C2`, 5.48%.
